In PubChem BioAssay AID2692 (The Scripps Research Institute Molecular Screening Center, 2010):
Calls of active or inactive are those of the source. The rule behind the calls is not given here.

Tested on: transient receptor potential cation channel subfamily N member 1 (TRPN1/NompC), zebrafish
Experiment: TRPN1 current increase by agonists – whole-cell patch clamp, HEK293, selectivity assay for TRPML3 selective agonist project, late-stage follow-up (AID 2692)
Settings: at 10 µM
Summary of the method: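 Buffer or medium: NaCl bath pH 7.4 plus 2-APB, CsCl/BAPTA pipette pH 7.2; Test system: HEK293 cells expressing the TRPN1 ion channel; Technique: whole-cell patch clamp, 20 mV steps −200 to +100 mV; Timing: 10 ms steps, holding potential +10 mV; Dosing: compound at 10 µM only.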

| current density at -80 mV | Structure (SMILES) |
| --- | --- |
| -0.003 nA/pF (inactive) | CCOc1ccc(S(=O)(=O)N2CCCCCC2)c2ccccc12 |
| -0.003 nA/pF (inactive) | CC1CCN(S(=O)(=O)c2ccc(C(C)C)cc2)CC1 |
| -0.004 nA/pF (inactive) | Cc1ccc(S(=O)(=O)n2nccc2-c2c(-c3ccc(Cl)cc3)noc2C)cc1 |
